A selection: hits, their analogues and other compounds. The true share with any hit is near 2.8%.
Measles CPE: compounds protecting cells from measles virus cytopathic effect, primary screen, measles RdRp inhibitor project, single point, MLSMR library, absorbance. Measles virus-infected cells, CPE protection. protection (pct of control), % at 4 µM. actives 1.5% (n = 140,000). AID 841, 2007; in the data active = protection mostly above about 24%, no sharp cut-off; inactive = mostly below about 26%
NPY Y1 blocker: NPY-Y1 receptor antagonists, primary screen, cell-based | Neuropeptide Y receptor type 1 (Homo sapiens), P25929 | HEK293-CNG Y1 cells, membrane potential fluorescence; NPY at EC95, then isoproterenol | inhibition, % at 3.6 µM | actives 1% (n = 200,000) | AID 1040, 2008;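 active = inhibition above the campaign mean inhibition of all tested compounds plus 3 SD, cut at about 20% in these data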;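 also: 0% = DMSO wells given NPY plus isoproterenol and 100% = isoproterenol alone without NPY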
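System: HEK293 cells with Y1 receptor plus CNG channel / Probe or stimulus: NPY 25 nM then isoproterenol 1 µM plus Ro 20-1724 25 µM / Compound: one concentration, 3.6 µM, in 0.4% DMSO / Schedule: compound incubation 1 h at room temperature, readout 45 min post-stimulation / Measured by: membrane potential fluorescence / Read-out: % inhibition of NPY effect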
NPY2 pot ag: NPY-Y2 potentiators or agonists, primary screen, cell-based. activation, % at 3.6 µM. AID 1359, 2008. cells expressing NPY-Y2, potentiator/agonist read-out. actives 0.45% (n = 220,000). Neuropeptide Y receptor type 2 (Homo sapiens), P49146; in the data active = activation above about 27%;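 also: cells stimulated with NPY near EC25 plus isoproterenol at EC100; 0% = vehicle plus submaximal agonist and 100% = vehicle plus saturating agonist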
NPY-Y2 antag: NPY-Y2 receptor antagonists, primary screen, cell-based; Neuropeptide Y receptor type 2 (Homo sapiens), P49146; NPY-Y2 expressing cells, antagonist mode; inhibition, % at 2.7 µM; actives 0.99% (n = 140,000); AID 793, 2007; in the data active = inhibition above about 17%;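 also: 0% = vehicle with agonist challenge and 100% = reference antagonist with challenge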
Rad51 HR inh: human RAD51 strand exchange inhibitors, primary screen, biochemical, fluorescence; inhibition, % at 10 µM; DNA repair protein RAD51 homolog 1 (Homo sapiens), Q06609; actives 0.085% (n = 200,000); hRad51 DNA strand exchange, fluorescence dequenching;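 active = inhibition above 40% at the single screening dose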;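 also: 0% = DMSO control wells and 100% = blanks with heterologous ssDNA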
Target sequence (Q06609 whole entry, looked up): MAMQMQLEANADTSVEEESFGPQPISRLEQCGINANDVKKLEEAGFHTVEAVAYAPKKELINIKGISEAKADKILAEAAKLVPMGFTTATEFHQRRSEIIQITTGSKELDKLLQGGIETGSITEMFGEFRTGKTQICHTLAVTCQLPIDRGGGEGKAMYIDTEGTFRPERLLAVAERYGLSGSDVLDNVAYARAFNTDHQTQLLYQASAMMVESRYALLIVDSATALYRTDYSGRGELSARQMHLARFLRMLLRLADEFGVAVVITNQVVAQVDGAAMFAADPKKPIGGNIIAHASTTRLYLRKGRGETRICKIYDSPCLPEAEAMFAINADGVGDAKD
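Read-out basis: percent inhibition relative to plate controls and blanks / Assay system: human Rad51 nucleoprotein filaments preassembled on unlabelled ssDNA / Timing: filaments 15 min 37 °C, then compound 30 min / Control set: per-plate controls and blanks / Technique: fluorescence dequenching at 485/520 nm / Compound: 10 µM final, single point / Also added: Fluorescein- and BHQ1-tagged 47-mer duplex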
NPY-Y1 PAM-ag: NPY-Y1 receptor potentiators or agonists, primary screen, cell-based; actives 0.37% (n = 220,000); NPY-Y1 expressing cells, potentiator/agonist activation; Neuropeptide Y receptor type 1 (Homo sapiens), P25929; AID 1304, 2008; activation, % at 3.6 µM; in the data active = activation above about 33%, passing the limit was not always enough;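 also: cells stimulated with NPY at EC10 then isoproterenol at EC100; 0% = low agonist plus stimulus and 100% = saturating agonist plus stimulus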
Starred values were filed as active, the others as inactive; / = no result shown; ! = repeats disagree.

SMILES | Measles CPE | NPY Y1 blocker | NPY2 pot ag | NPY-Y2 antag | Rad51 HR inh | NPY-Y1 PAM-ag
CCN1CCN(C(=O)c2cc(S(=O)(=O)Nc3ccc(S(C)(=O)=O)cc3)ccc2Cl)CC1 | / | 0 | 1 | / | -6 | -3
Cc1ccc(OCC(=O)N(Cc2ccccc2)C2CCS(=O)(=O)C2)c([N+](=O)[O-])n1 (centres undefined) | 37* | 1 | -3 | 2 | 7 | 12
Nc1nc(Nc2ccc(Cl)cc2)n[nH]1 | 39* | 4 | 9 | -3 | / | 12
CC(=O)CC(c1ccc([N+](=O)[O-])cc1)c1c(O)c2ccccc2oc1=O (centres undefined) | 36* | -3 | 3 | 2 | 0 | 12
COc1ccc(C(=O)/C=C/c2ccc(O)cc2)cc1 | / | 5 | -36 | / | -8 | -8
C=CCn1c(=N)n(CC(=O)c2ccc(OC)cc2)c2ccccc21 | / | / | -29 | / | 19 | 12
CCOC(=O)c1c(NC(=O)CSc2nnc3c(Cl)cc(Cl)cn23)sc2c1CCC2 | 6 | 10 | -3 | 9 | -6 | 2
Brc1csc(/C=N/Nc2nc3ccccc3s2)c1 | 7 | 3 | 1 | 1 | -6 | -12
COc1ccc(S(=O)(=O)NC(C)C(=O)Nc2ccccc2C(F)(F)F)cc1 (centres undefined) | 11 | 8 | -4 | 1 | 94* | 7
Cc1cc(C)c2c(CC(=O)O)coc2c1 | 6 | 24* | -46 | 12 | 3 | -45
O=C(CN1CCOCC1)Nc1ccccc1Cl | 60* | -1 | -9 | 2 | 6 | -1
O=C(COC(=O)CSc1cccc2cccc(Cl)c12)Nc1ncc(C(F)(F)F)cc1Cl | 18 | 2 | -21 | 14 | 2 | -44
CC(C)CCn1c(N2CCN(Cc3ccccc3)CC2)nc2c1c(=O)[nH]c(=O)n2C | / | 1 | -5 | 2 | / | -2
COc1ccc(OC)c2c1nc1n2CCS1 | 21 | 1 | -2 | 2 | 3 | -13
CCCOc1ccc(C(=O)O/N=C(\CC)c2ccc(C)cc2)cc1 | 27 | 1 | -11 | 10 | -2 | -4
Cc1cc(C(=O)N/N=C/C=C/c2ccc3c(c2)OCO3)n[nH]1 | 25* | 2 | -16 | 0 | 6 | -13
COc1cccc2c1C(=O)c1c(O)c3c(c(O)c1C2=O)C[C@@](O)(C(C)=O)C[C@@H]3O[C@H]1C[C@H](N)[C@H](O)[C@H](C)O1 | -1 | 2 | 8 | 3 | / | -9
Cc1cnc(C(=O)Nc2ccccc2-c2ccc(C)o2)cn1 | 18 | 4 | 56* | 3 | -5 | 101*
CCOC(=O)C1=NNC2(CC(=O)N(c3cc(C)cc(C)c3)C2=O)C1 (centres undefined) | / | / | 14 | / | 9 | 3
CC1(C)NC(=O)N(CC(O)COc2ccc(N3C(=O)c4ccccc4C3=O)cc2)C1=O (centres undefined) | 47* | -5 | 2 | -2 | 8 | -4
CCOC(=O)Cc1nnc(NC(=O)COc2ccc(OC)cc2)s1 | 23* | 5 | -19 | 6 | -2 | -2
CCOC(=O)c1c(Nc2ccccc2OCCOC)n[nH]c1C | / | / | 0 | / | -8 | 1
Cc1ccn2cc(CNS(=O)(=O)c3cccs3)nc2c1 | / | / | 2 | / | / | 9
Cc1ccc2[nH]c3c(NCCN4CCOCC4)ncnc3c2c1 | 9 | 1 | 9 | 1 | / | -8
CC(C)(C)NCC(O)c1ccc(O)c(CO)c1 (centres undefined) | / | / | / | / | -7 | /
SMILES | Measles CPE | NPY Y1 blocker | NPY2 pot ag | NPY-Y2 antag | Rad51 HR inh | NPY-Y1 PAM-ag
COc1ccc2nc(C)cc(N3CC(C)OC(C)C3)c2c1 (centres undefined) | 27* | 9 | -1 | 10 | 9 | -29
CN(c1ccccc1)S(=O)(=O)c1cccc(NC(=O)c2cc(=O)c3ccccc3o2)c1 | / | -2 | -9 | / | 29 | -25
O=C(N/N=C\C=C\c1ccc2c(c1)OCO2)C1COc2cc3ccccc3cc2O1 (centres undefined) | 37* | 11 | -20 | 11 | 1 | -10
Cc1c(NC(=O)c2noc(C(C)C)c2[N+](=O)[O-])c(=O)n(-c2ccccc2)n1C | 29* | 1 | -17 | 2 | -17 | -13
Cc1ccccc1Cn1cc(NC(=O)c2cc(C3CC3)on2)cn1 | / | / | -5 | / | / | 12
CC1OC(Nc2cccc3ccccc23)C(O)C(O)C1O (centres undefined) | 20 | 0 | 7 | 2 | 2 | -11
COc1ccc(-c2noc(CN3C(=O)c4ccccc4C3=O)n2)cc1 | 37* | 10 | 7 | 5 | -2 | -4
Cc1c(CCOC(=O)c2cc([N+](=O)[O-])cc([N+](=O)[O-])c2)sc[n+]1CC(=O)c1ccc(Br)cc1 | / | 1 | -5 | / | 1 | -2
O/N=C1/C2C3CC4C5C3C1C5C1(OCCO1)C42 (centres undefined) | 51* | 5 | 0 | 3 | 2 | -10
Cc1ccc(NC(=O)COc2ccccc2CNC(C)(C)CC(C)(C)C)cc1 | 3 | 30* | -36 | 25* | 2 | -18
CN(C)c1ccc(/C=C/c2ccc3c4ccccc4ccc3[n+]2-c2ccccc2)cc1 | / | 11 | 58* | / | 51* | 30
Cc1onc(-c2ccccc2)c1-c1nnc(-c2ccccc2C(F)(F)F)o1 | / | / | -5 | / | 13 | -5
O=C(CCC1CCCN(C(=O)CCCc2ccccc2)C1)N1CCN(c2ccccn2)CC1 (centres undefined) | / | / | -14 | / | / | -5
COc1ccc(-c2noc(C(=O)NCc3ccccc3Cl)n2)cc1OC | / | 25* | -6 | / | -1 | -10
COc1cc(OC)c2c(OC)cccc2n1 | 92* | 2 | 5 | 2 | / | 1
Cc1cccc(NC(=S)N2CCC(N(C)CC3CCCO3)CC2)c1 (centres undefined) | / | 8 | -1 | / | 1 | 16
COc1ccc(Nc2nc(N3CCCCC3)nc(N3CCCCC3)n2)c(OC)c1 | / | / | / | / | 2 | /
COc1ccccc1N1CCN(C(C)C(=O)Nc2ccc(S(=O)(=O)N3CCOCC3)cc2)CC1 (centres undefined) | / | -6 | -9 | / | 11 | 1
CN(C)c1nc(SCCOC(=O)COc2ccc(Cl)cc2Cl)nc(N(C)C)n1 | 105* | 2 | -13 | 3 | / | -34
O=C1CCCN1CCC1CCN(C2CC(=O)N(Cc3ccc(N4CCCC4=O)cc3)C2=O)CC1 (centres undefined) | 5 | -1 | -9 | 2 | 1 | 2
O=C(c1ccc(Br)o1)N1CCN(C/C=C/c2ccccc2)CC1 | 119* | 9 | -3 | 4 | 8 | -22
CC(C)CC(NC(=O)C(COC(C)(C)C)NC(=O)C(Cc1ccc(O)cc1)NC(=O)C(CO)NC(=O)C(Cc1c[nH]c2ccccc12)NC(=O)C(Cc1cnc[nH]1)NC(=O)C1CCC(=O)N1)C(=O)N[C@@H](CCCN=C(N)N)C(=O)N1CCCC1C(=O)NNC(N)=O (some centres undefined) | / | / | / | / | 0 | /
C/C(CC(=O)Nc1cc(C)cc(C)c1)=N\NC(=O)c1ccccn1 | 69* | 2 | -7 | 2 | 23 | 12

Screening data as filed in PubChem BioAssay.
